Tests used:
[1] = Stability of the compound in aqueous solution assessed as compound remaining at 1 mM at pH 7.4 after 1 hr by TLC analysis; assay type: physicochemical; conditions: aqueous solution, pH 7.4; read-out: Stability
In short: (§1)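 DMSO stocks diluted to final 1 mM in KCl·HCl pH 1.0, citrate pH 6.0, Tris·HCl pH 7.4 or borax·HCl pH 9.0 buffer. Incubated 1 h at 37 °C, then ethyl acetate extracts checked by TLC for decomposition products.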

[2] = tested on: Salmonella typhimurium; assay: Mutagenic activity in Salmonella typhimurium TA100 at 6 to 500 ug/plate by Ames test; assay type: toxicity, organism-based; conditions: salmonella enterica subsp. enterica serovar typhimurium
In short: (§2)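 Direct plate incubation on minimal glucose agar (Vogel-Bonner E). Compound toxicity to the bacteria was checked first. DMSO solutions were tested at five consecutive 3-fold dilutions, starting from the highest non-toxic dose, in triplicate, without metabolic activation. DMSO served as negative control. Revertants were counted manually; mutagenic = revertants at least double the negative control at two or more consecutive doses.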

[3] = Stability of the compound in aqueous solution assessed as compound remaining at 1 mM at pH 6 after 1 hr by TLC analysis; assay type: physicochemical; conditions: aqueous solution, pH 6; read-out: Stability; in short: as §1
[4] = Stability of the compound in aqueous solution assessed as compound remaining at 1 mM at 37 degC after 1 hr by TLC analysis in presence of rat liver cytosolic fraction; assay type: ADME; conditions: cytosol, 1000 µM
In short: (§3)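 Rat liver cytosolic (100 000g supernatant) and microsomal (100 000g pellet, washed and resuspended in Tris·HCl) fractions, fresh or stored at −80 °C; protein measured by BCA. Compound incubated with the fraction 1 h at 37 °C and analysed by TLC of extracts.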

[5] = Stability of the compound in aqueous solution assessed as compound remaining at 1 mM at pH 9 after 1 hr by TLC analysis; assay type: physicochemical; conditions: aqueous solution, pH 9; read-out: Stability; in short: as §1
[6] = tested on: Salmonella typhimurium; assay: Mutagenic activity in Salmonella typhimurium TA100 at 6 to 500 ug/plate by Ames test in presence of mouse liver S9 fraction; assay type: toxicity, organism-based; conditions: salmonella enterica subsp. enterica serovar typhimurium
In short: (§4)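 Plate-incorporation Ames test on minimal glucose agar with 500 μL Aroclor-treated mouse liver S9 added. DMSO solutions were tested at five consecutive 3-fold dilutions from the highest non-toxic dose, in triplicate, with a DMSO negative control. Revertants were counted manually; a compound was scored mutagenic when revertants were at least twice the negative control for two or more consecutive doses.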

[7] = tested on: Mus musculus; assay: Toxicity in BALB/c mouse assessed as mortality at 100 mg/kg/day, po for 14 days; assay type: organism-based; design: route oral; conditions: in vivo, 336 h
In short: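 Uninfected female BALB/c mice (n = 2/group) received intragastric gavage daily for 14 days in saline/Tween 80 (4:1). They were weighed and monitored daily, then sacrificed for macroscopic necropsy of organs.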

[8] = tested on: Salmonella typhimurium; assay: Mutagenic activity in Salmonella typhimurium TA1535 at 6 to 500 ug/plate by Ames test in presence of mouse liver S9 fraction; assay type: toxicity, organism-based; conditions: salmonella enterica subsp. enterica serovar typhimurium; in short: as §4
[9] = Stability of the compound in aqueous solution assessed as compound remaining at 1 mM at 37 degC after 1 hr by TLC analysis in presence of rat liver microsomal fraction; conditions: microsomes, 1000 µM; in short: as §3
[10] = tested on: Trypanosoma cruzi; assay: (§5) Antitrypanosomal activity against Trypanosoma cruzi CL Brener infected in BALB/c mouse assessed as peak of maximum parasitemia at 107 umol/kg/day, po administered in cholesterol/surfactant/phosphate buffer in 19 day schedule including 5 days of dosing 2 days of resting and final 4 days of dosing measured up to 60 days relative to control; assay type: functional
In short: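 Male BALB/c mice (n = 6/group) were infected i.p. with 10³ blood trypomastigotes. From day 6 they were dosed orally in microemulsion vehicle on a schedule of 5 days on, 2 off, 5 on, 2 off, 4 on. Controls received vehicle. Parasitemia was counted weekly in tail-vein blood for 60 days, and mortality was recorded.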

[11] = tested on: Salmonella typhimurium; assay: Mutagenic activity in Salmonella typhimurium TA1537 at 6 to 500 ug/plate by Ames test in presence of mouse liver S9 fraction; assay type: toxicity, organism-based; conditions: salmonella enterica subsp. enterica serovar typhimurium; in short: as §4
[12] = tested on: Trypanosoma cruzi; assay: Antitrypanosomal activity against Trypanosoma cruzi Tulahuen 2 epimastigotes assessed as growth inhibition after 5 days; assay type: functional, organism-based; conditions: Trypanosoma cruzi, Tulahuen 2, 120 h
In short: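 Epimastigotes were grown axenically at 28 °C in BHI-tryptose with 5% FBS and seeded from a 5–7 day culture at 1 × 10⁶ cells/mL. Drug from a DMSO stock was added (final DMSO ≤0.4%; the control contained 0.4% DMSO). Duplicates were run. A600 was read at day 5, and % inhibition was calculated relative to day-0 and control readings. IC50 = concentration that halves the absorbance ratio.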

[13] = tested on: Salmonella typhimurium; assay: Mutagenic activity in Salmonella typhimurium TA102 at 6 to 500 ug/plate by Ames test in presence of mouse liver S9 fraction; assay type: toxicity, organism-based; conditions: salmonella enterica subsp. enterica serovar typhimurium; in short: as §4
[14] = tested on: Trypanosoma cruzi; assay: as §5, with “mouse survival” for “peak of maximum parasitemia”; assay type: functional
In short: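 Oral gavage of infected male BALB/c mice at 50 mg/kg/day in cholesterol/surfactant/phosphate buffer pH 7.4 microemulsion, from day 6 postinfection. Schedule: 5 days dosing, 2 rest, 5 dosing, 2 rest, 4 dosing. n = 6/group, with vehicle controls. Parasitemia was read weekly in tail-vein blood for 60 days and mortality recorded.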

[15] = tested on: Salmonella typhimurium; assay: Mutagenic activity in Salmonella typhimurium TA102 at 6 to 500 ug/plate by Ames test; assay type: toxicity, organism-based; conditions: salmonella enterica subsp. enterica serovar typhimurium; in short: as §2
[16] = tested on: Salmonella typhimurium; assay: Mutagenic activity in Salmonella typhimurium TA1537 at 6 to 500 ug/plate by Ames test; assay type: toxicity, organism-based; conditions: salmonella enterica subsp. enterica serovar typhimurium; in short: as §2
[17] = Selectivity index, ratio of IC50 for African green monkey Vero cells to IC50 for Trypanosoma cruzi Sylvio X-10 amastigotes; assay type: toxicity, cell-based; conditions: read-out: Ratio IC50
In short: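 VERO cytotoxicity: cells exposed 48 h at 37 °C, 5% CO2 to serial dilutions from a maximum of 2000 μM (DMSO stocks; DMSO <0.1% control); growth inhibition read by MTT at 570 nm. Amastigote IC50: Sylvio X-10-infected VERO cells, five doses, infected cells counted among 300 (Giemsa), quadruplicate, three experiments, sigmoidal fit. SI = IC50 VERO / IC50 amastigote.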

[18] = tested on: Trypanosoma cruzi; assay: Antitrypanosomal activity against Trypanosoma cruzi Sylvio X-10 amastigotes infected in African green monkey Vero cells assessed as eradication of amastigotes after 5 days by Giemsa staining-based assay; assay type: functional, organism-based; conditions: Sylvio X-10, Vero, 120 h
In short: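 VERO cells in RPMI 1640 with 10% hiFCS were allowed to adhere for 24 h at 37 °C in 5% CO₂, then infected with tissue-derived trypomastigotes at 10:1. Free parasites were washed off after 24 h, and cultures were treated at five compound doses (text gives 72 h / 5 days). Cultures were methanol-fixed and Giemsa-stained, and infected cells were counted among 300. Quadruplicates were run in three independent experiments. IC50/IC90 were obtained by sigmoidal regression.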

[19] = tested on: Salmonella typhimurium; assay: Mutagenic activity in Salmonella typhimurium TA98 at 6 to 500 ug/plate by Ames test; assay type: toxicity, organism-based; conditions: salmonella enterica subsp. enterica serovar typhimurium
In short: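 Ames plate-incorporation assay with S. typhimurium TA98 in Vogel-Bonner E minimal glucose agar. Toxicity toward the bacteria was checked first. DMSO solutions were run in triplicate at five consecutive third-dilutions, starting at the highest non-toxic dose. Positive controls were 4-nitro-o-phenylenediamine (20.0 μg/plate) and 2-aminofluorene (10.0 μg/plate); DMSO was the negative control. Revertants were counted manually. A compound was called mutagenic when revertants were at least twice the negative control at two or more consecutive doses.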

[20] = Stability of the compound in eumulgin HRE 40, sodium oleate, soya phosphatidylcholine, cholesterol, and phosphate buffer at pH 7.4 at 4 degC; assay type: physicochemical
In short: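 Storage stability of the compound in vehicle V2, a microemulsion of surfactant (Eumulgin HRE 40/sodium oleate/soya phosphatidylcholine, 10%), cholesterol oil phase (10%) and pH 7.4 phosphate buffer (80%), followed over 1 week at 4 °C.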

[21] = Selectivity index, ratio of IC50 for mouse J774.1 cells to IC50 for Trypanosoma cruzi Sylvio X-10 amastigotes; assay type: toxicity; conditions: read-out: Ratio IC50
In short: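 J774.1 macrophages grown in DMEM with 10% heat-inactivated FCS and allowed to attach 48 h, then exposed 48 h at 37 °C to 12.5–400.0 μM. Triplicates. MTT 0.1 mg/mL for 3 h, read at 560 nm; IC50 by linear regression against the solvent control. SI = IC50 J774.1 / parasite IC50 (Sylvio X-10 amastigotes or Tulahuen 2 epimastigotes, the latter measured by A600 growth inhibition at day 5).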

[22] = tested on: Salmonella typhimurium; assay: Mutagenic activity in Salmonella typhimurium TA1535 at 6 to 500 ug/plate by Ames test; assay type: toxicity, organism-based; conditions: salmonella enterica subsp. enterica serovar typhimurium; in short: as §2

With `Br.C=CCn1c(-c2ccc3ccccc3c2)cs\c1=N/N=C/C=C/c1ccco1` the remaining at 1 h, 1000 µM [1] was > 95%, the Activity [2] was “Non-toxic” and the remaining at 1 h, 1000 µM [3] was > 95%. For the same molecule, the Stability [4] was “Stable”, the remaining at 1 h, 1000 µM [5] was > 95% and the Activity [6] was “Non-toxic”. For the same molecule, the Activity [7] was “Non-toxic”, the Activity [8] was “Non-toxic” and the Stability [9] was “Stable”. The Time [10] was 42 days, the Activity [11] was “Non-toxic” and the IC50 [12] was 2400 nM. For the same molecule, the Activity [13] was “Non-toxic”, the survival at 107 µmol/kg [14] was 100% and the Activity [15] was “Non-toxic”. For the same molecule, the Activity [16] was “Non-toxic”, the selectivity ratio [17] was > 1000 and the IC50 [18] was < 210 nM. For the same molecule, the Activity [19] was “Non-toxic”, the Stability [20] was “Stable” and the selectivity ratio [21] was > 120. For the same molecule, the Activity [22] was “Non-toxic”.
